# IDH1 R132H inh: inhibitors of IDH1 R132H reductase, primary screen, biochemical, plate reader, single point | Isocitrate dehydrogenase [NADP] cytoplasmic (Homo sapiens), O75874 | diaphorase/resazurin fluorescence, 60 min | inhibition, % at 10 µM | 70,000 tested, 0.18% active; in the data active = inhibition above about 34%; inconclusive = no clear call, values can overlap the other calls; inactive = below about 11%;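 also: 0% = DMSO and 100% = no enzyme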
# GASC1 inh: inhibitors of GASC-1 (KDM4C) histone demethylase, primary screen, biochemical, single concentration HTS. GST-KDM4C 2-372, H3K9me3 peptide, LANCE TR-FRET. inhibition, % at 12.5 µM. AID 720574, 2013. Lysine-specific demethylase 4C (Homo sapiens), Q9H3R0. 96,000 tested, 0.15% active;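 active = mean replicate inhibition above about 25%, with at least 55% of replicates also reaching it, limit read from the data, passing the limit was not always enough; inconclusive = only one of those two conditions met; inactive = neither condition met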
# Target sequence (Q9H3R0 2-372 limits assumed): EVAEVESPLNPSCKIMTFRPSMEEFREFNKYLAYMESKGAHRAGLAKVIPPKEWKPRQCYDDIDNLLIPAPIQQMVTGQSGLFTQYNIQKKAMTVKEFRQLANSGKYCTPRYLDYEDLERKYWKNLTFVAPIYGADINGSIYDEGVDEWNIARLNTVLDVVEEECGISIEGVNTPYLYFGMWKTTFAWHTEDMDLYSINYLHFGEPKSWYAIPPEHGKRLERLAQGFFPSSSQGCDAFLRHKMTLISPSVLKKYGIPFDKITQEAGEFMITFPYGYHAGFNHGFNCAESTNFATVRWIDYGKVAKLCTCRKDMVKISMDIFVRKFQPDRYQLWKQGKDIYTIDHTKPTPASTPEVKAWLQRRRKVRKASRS
#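 System: N-terminal GST-fused human GASC-1 (KDM4C) fragment, residues 2-372; amount: enzyme final amount 10 nM; incubation: reaction 30 min RT, detection step 1 h RT; medium: HEPES buffer, pH 7.5, plus ascorbate; technique: LANCE TR-FRET, Eu antibody, ULight-streptavidin, EDTA, ex 340 nm, em 618/671 nm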
# T cruzi growth-1: T. cruzi intracellular proliferation inhibitors, primary screen, cell-based, beta-gal Tulahuen parasites, NIH3T3 host, luminescence | T. cruzi beta-gal in NIH3T3, GalScreen luminescence, 90 h | inhibition, % at 8.34 µM | 77,000 tested, 5.9% active;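 active = mean inhibition above about 93%, with at least 55% of replicates each passing it, limit read from the data, passing the limit was not always enough; inconclusive = only one of those two conditions holds; inactive = neither condition holds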
# T cruzi growth-2: T. cruzi intracellular proliferation inhibitors, confirmation, cell-based, NIH3T3 host, beta-gal parasite, luminescence, cherry-pick; shares compounds with T cruzi growth-1; T. cruzi beta-gal in NIH3T3, GalScreen luminescence, 90 h; inhibition, % at 8.35 µM; 5,600 tested, 72% active; AID 651739, 2012;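 active = mean replicate inhibition above about 95% and at least 55% of replicates individually reaching it, limit read from the data; inconclusive = only one of the two criteria is met; inactive = neither criterion is met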
# T cruzi growth-3: inhibitors of intracellular T. cruzi replication, confirmation, NIH3T3 host cells, beta-gal parasites, cherry-pick, set 2. T. cruzi beta-gal in NIH3T3, GalScreen luminescence, 90 h. AID 651740, 2012. 5,600 tested, 21% active. inhibition, % at 2.09 µM. shares compounds with T cruzi growth-1;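 active = mean inhibition above about 95%, with at least 55% of replicates also reaching it, limit read from the data; inconclusive = meets just one of the two conditions; inactive = meets neither condition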;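 also: plate controls were neutral control median for no effect and positive control median for full effect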
# 3T3 cytotox: cytotoxicity in mouse NIH/3T3 fibroblasts, confirmation, cytotoxicity control for T. cruzi proliferation inhibitor project, cell-based, cherry-pick, single point; shares compounds with T cruzi growth-1; NIH/3T3 viability, CellTiter-Glo ATP luminescence, 90 h; cytotoxicity (signal decrease), % at 8.35 µM; 5,600 tested, 14% active; AID 651742, 2012;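 active = mean signal decrease across replicates above about 35% based on untreated-well scatter, with enough replicates individually passing, limit read from the data; inconclusive = no rule stated though some were filed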;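 also: 0% = median of neutral control wells and 100% = median of positive control wells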
# NIH3T3 tox 2: NIH/3T3 fibroblast cytotoxicity, confirmation, cytotoxicity control, cell-based, cherry-pick, single point, set 2; AID 651744, 2012; inhibition, % at 24.9 µM; 5,600 tested, 56% active; NIH/3T3 viability, CellTiter-Glo ATP luminescence, 90 h; shares compounds with T cruzi growth-1;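 active = mean loss of cell viability signal at or above a set limit, and enough replicates individually reaching it; inconclusive = meets only the mean limit or only the replicate share; inactive = meets neither condition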;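 also: 0% = median of neutral control wells and 100% = median of positive control wells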
# Active calls of the source: *; ? = inconclusive; . = no result shown. The full list was thinned out, with hits kept by preference.
SMILES,IDH1 R132H inh,GASC1 inh,T cruzi growth-1,T cruzi growth-2,T cruzi growth-3,3T3 cytotox,NIH3T3 tox 2
O=C(C1CC1)N1CCCCN2[C@@H](CO)[C@H](c3ccc(C#CC4CCCC4)cc3)[C@@H]2C1,.,-1,95,.,.,.,.
C[C@@H]1CCCCO[C@@H](CN(C)C(=O)Nc2ccc(F)cc2)[C@H](C)CN([C@@H](C)CO)C(=O)c2cc(NC(=O)Nc3ccc(C(F)(F)F)cc3)ccc2O1,.,0,95*,105*,104*,-7,-31
CC(C)C#Cc1ccc([C@H]2[C@H](C#N)N(C(=O)c3ccccn3)[C@H]2CO)cc1,.,4,81,.,.,.,.
OC[C@H]1[C@H](c2ccc(-c3ccc(F)cc3)cc2)[C@H]2CN(Cc3cccnc3)CCCCN21,.,-1,89,.,.,.,.
CCn1c(SCC(=O)c2cccc([N+](=O)[O-])c2)nnc1-c1ccccc1F,0,.,.,.,.,.,.
CCOc1ccccc1OCC(=O)Nc1ccccc1[N+](=O)[O-],0,.,.,.,.,.,.
O=C(C[C@H]1CC[C@H]2[C@@H](COC[C@H](O)CN2C(=O)Nc2ccc(C(F)(F)F)cc2)O1)NC1Cc2ccccc2C1,.,-2,121*,105*,53,51*,107*
CCn1c(SCC(=O)Nc2cccc(C)c2C)nnc1-c1cccs1,-1,.,.,.,.,.,.
O=C(Nc1ccc(Cl)cc1)N[C@@H]1CC[C@@H](CCn2cc(-c3ccccc3F)nn2)O[C@H]1CO,0,0,105*,104*,36,26,9
C[C@H](CO)N1C[C@H](C)[C@H](CN(C)Cc2ccc3c(c2)OCO3)Oc2ccc(NC(=O)Cc3ccccc3)cc2CC1=O,-5,0,106*,39,-4,-9,17
C[C@@H]1CN([C@H](C)CO)S(=O)(=O)c2ccc(-c3cncnc3)cc2O[C@H]1CN(C)Cc1cncnc1,0,0,29,.,.,.,.
COc1ccc(S(=O)(=O)Nc2ccc3c(c2)CC(=O)N([C@H](C)CO)C[C@H](C)[C@H](CN(C)Cc2ccccc2)O3)cc1,.,0,71,.,.,.,.
COc1ccc(S(=O)(=O)N(C)C[C@@H]2OCCCC[C@H](C)Oc3ccc(NC(=O)Nc4ccccc4)cc3C(=O)N([C@@H](C)CO)C[C@@H]2C)cc1,0,-1,?,105*,72,7,25
C[C@@H]1CN([C@H](C)CO)S(=O)(=O)c2ccc(C3=CCCCC3)cc2O[C@@H]1CN(C)S(=O)(=O)c1ccc(F)cc1,.,0,119*,101*,107*,16,61*
COCC#Cc1ccc([C@H]2[C@H]3CN(Cc4cncnc4)CCCCN3[C@H]2CO)cc1,.,-1,78,.,.,.,.
CO[C@H](CN(C)S(=O)(=O)c1cccc(Cl)c1)[C@@H](C)CN([C@@H](C)CO)S(=O)(=O)c1cccc(Cl)c1,-1,-1,109*,83,19,42*,39*
COc1ccccc1S(=O)(=O)N(C)C[C@@H]1Oc2ncc(-c3ccc(C)cc3)cc2C(=O)N([C@H](C)CO)C[C@@H]1C,.,.,61,.,.,.,.

# Source: PubChem BioAssay
